Assay outcomes as filed in PubChem.
A selection: hits, their analogues and other compounds. The true share with any hit is near 2.9%.
SENP1 FRET inh = inhibitors of human SENP1 SUMO protease catalytic domain. Q9P0U3. AID 624204. inhibition, % at 10 µM. recombinant SENP1 catalytic domain, CyPet-SUMO1-YPet FRET cleavage. 360,000 compounds, 0.21% hits;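 active = inhibition at least 30% at 10 µM, raw YFP signal under a set limit, fluorescence ratio 0.5 to 1.5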;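 note: 0% = enzyme with DMSO and 100% = no enzyme wells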
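Material – human SENP1 catalytic domain · Input – SENP1 enzyme, 20 pM final · Compound dosing – single concentration of 10 µM compound, 0.5% DMSO final · Timing – enzyme reaction for 50 min at room temperature, dark · Measured by – FRET fluorescence in CFP and YFP emission channels · Control set – no-enzyme wells low, DMSO-plus-enzyme wells high control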
HSP90 refold inh = HSP90 refolding inhibition in rabbit reticulocyte lysate. inhibition, % at 5.6 µM. 290,000 compounds, 0.91% hits. luciferase refolding luminescence, 3 h;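 active = inhibition above the screen-wide mean plus 3 SD, computed separately per campaign, cut at about 16% in these data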;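 note: 0% = DMSO wells and 100% = 60 µM geldanamycin wells; inhibitors lower the luminescence because luciferase stays unfolded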
SENP7 inh = blocks the human protease SENP7; Q9BQF6; recombinant SENP7, Z-RLRGG-aminoluciferin luminescence, 40 min; inhibition, % at 5 µM; 330,000 compounds, 1.5% hits; AID 434973;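 active = inhibition above about 50% at the single test dose, limit read from the data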;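 note: plate controls were DMSO with enzyme for no effect and no enzyme buffer wells for full effect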
Target sequence (Q9BQF6 706-1050 limits assumed): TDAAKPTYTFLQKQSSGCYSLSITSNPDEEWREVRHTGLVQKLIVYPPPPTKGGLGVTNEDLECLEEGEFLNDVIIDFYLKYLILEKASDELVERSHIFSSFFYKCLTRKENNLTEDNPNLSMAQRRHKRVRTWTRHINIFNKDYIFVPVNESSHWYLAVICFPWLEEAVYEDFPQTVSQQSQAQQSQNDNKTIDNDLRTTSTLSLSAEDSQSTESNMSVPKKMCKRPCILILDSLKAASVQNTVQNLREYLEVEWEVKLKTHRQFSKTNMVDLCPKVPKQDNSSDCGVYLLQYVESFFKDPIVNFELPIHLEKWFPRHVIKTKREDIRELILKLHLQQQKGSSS
SENP8 block-1 = blocks the human protease SENP8. Q96LD8. purified SENP8, Z-RLRGG-aminoluciferin cleavage, luminescence. inhibition, % at 10 µM. 330,000 compounds, 1.2% hits. AID 2540; in the data active = inhibition above about 50%
Target sequence (Q96LD8 whole entry, looked up): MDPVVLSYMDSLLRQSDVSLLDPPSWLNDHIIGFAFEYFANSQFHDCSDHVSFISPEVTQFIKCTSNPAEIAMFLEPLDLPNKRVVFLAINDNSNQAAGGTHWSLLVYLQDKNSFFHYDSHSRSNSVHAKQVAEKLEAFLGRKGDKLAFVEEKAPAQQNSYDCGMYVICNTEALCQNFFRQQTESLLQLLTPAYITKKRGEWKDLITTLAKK
SENP6 block = inhibitors of human SENP6 protease | 330,000 compounds, 1.8% hits | inhibition, % at 10 µM | AID 2599 | Q9GZR1 | Recombinant SENP6 catalytic domain, aminoluciferin luminescence;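 active = inhibition above about 50% at the single tested dose, limit read from the data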;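 note: plate controls were DMSO wells with enzyme for no effect and DMSO wells lacking enzyme for full effect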
SENP8 block-2 = inhibitors of human SENP8 protease; recombinant SENP8, Nedd8 substrate fluorescence; inhibition, % at 20 µM; 360,000 compounds, 0.64% hits; AID 602440; in the data active = inhibition mostly above about 40%, no sharp cut-off; inactive = mostly below about 27%
* marks the source's active call; other numbers are inactive results; . = not tested or not shown.

SMILES | SENP1 FRET inh | HSP90 refold inh | SENP7 inh | SENP8 block-1 | SENP6 block | SENP8 block-2
COCCN1C(=O)C(=O)/C(=C(/O)c2ccc(S(=O)(=O)N3CCOCC3)cc2)C1c1cccc(Cl)c1 (centres undefined) | 0 | 4 | 1 | -3 | -5 | 21
CN(C1=C(N2CCCCC2)C(=O)c2ccccc2C1=O)c1ccccc1 | -5 | 0 | 15 | 19 | 46 | 49*
Cc1ccc(N=Cc2cccc(O)c2O)c(C)c1 | 2 | 0 | 6 | 7 | 31 | 110*
COC1=CC(=NCl)C=CC1=NCl | 31 | . | . | . | . | 76*
CN(C)CCCN(C(=O)c1ccc(S(=O)(=O)N2CCc3ccccc32)cc1)c1nc2ccc(F)cc2s1 | 1 | 0 | 2 | -5 | -12 | 17
O=C(c1cc(O)c(O)c([N+](=O)[O-])c1)c1ccccc1F | 1 | . | -5 | 9 | -4 | 39*
O=C(NCc1cccnc1)c1c[nH]c2cc3c(cc2c1=O)OCCO3 | 1 | 16* | 0 | 2 | -1 | 3
O=c1[nH]c(=S)[nH]c2nccnc12 | -1 | . | . | . | . | 2
CCOC(=O)C1CCN(CC(C)(C)NS(=O)(=O)c2ccc(Cl)cc2)CC1 | -2 | 3 | -6 | 6 | -2 | 10
Cc1oc2c(c1C(=O)c1ccc(Cl)cc1)C(=O)C(=O)c1ccccc1-2 | 8 | -1 | . | . | . | 113*
Cc1[nH]n(-c2ccccc2)c(=O)c1C=Nc1ccc(S(=O)(=O)Nc2nccs2)cc1 | 3 | 2 | -2 | -4 | 2 | 44*
COc1ccc(C(C)NC(=O)c2ccncc2)cc1 (centres undefined) | -2 | -2 | -1 | 6 | 7 | 7
Cc1cc2ccccc2n1CCNC(=O)C1CC1 | -32 | -3 | 3 | 6 | -8 | -31
O=C(/C=C/c1c(Cl)cccc1Cl)Nc1ccncc1 | 0 | 1 | 53* | 43 | 60* | 8
CCOc1ccccc1NC(=O)CSc1nc(=O)n(CCN2CCOCC2)c2c1CCCC2 | 2 | . | -12 | 11 | 4 | 7
O=C(Cc1nc(=O)c2ccccc2s1)Nc1ccccc1 | -11 | 2 | 92* | 2 | 46 | -137
CS(=O)(=O)Nc1ccc2c(c1)[C@H]1C[C@H](CC(=O)NCc3cccc(F)c3)O[C@@H](CO)[C@H]1O2 | -4 | . | . | . | . | -3
COCCNC(=O)CN(C(=O)c1ccc(N2CCCC2)nc1)c1ccccc1 | 3 | -4 | 6 | -5 | -7 | -3
COc1ccc(CN2CCN(CCCc3ccccc3)C(CCO)C2)cc1OC (centres undefined) | -2 | 1 | 11 | -2 | 5 | -1
COc1ccc(C(C#N)N2N=C(c3ccccc3)CC2c2ccccc2)cc1OC (centres undefined) | -40 | -6 | 73* | -10 | 28 | -8
CN(Cc1ccccc1)S(=O)(=O)c1csc(C(N)=O)c1 | 0 | 1 | 8 | 5 | 2 | 15
Cc1ccc(C(=O)Nc2ncc([N+](=O)[O-])s2)cc1 | -56 | 80* | . | . | . | 20
CN(C)c1ccc(N=Nc2ccccc2C(=O)OCC(=O)NCC2CCCCC2)cc1 | 6 | 6 | -4 | -3 | 20 | 50*
COc1cccc(N2CCN(C(=O)c3ccc4nc(N5CCCCC5)sc4c3)CC2)c1 | -2 | 59* | -8 | 3 | 2 | -28
CCN(CC)c1ccc(NC(=O)CSc2ccsc2[N+](=O)[O-])c(C)c1 | 3 | 3 | 6 | 3 | 7 | 46*
SMILES | SENP1 FRET inh | HSP90 refold inh | SENP7 inh | SENP8 block-1 | SENP6 block | SENP8 block-2
CCOC(=O)c1cc(NC(=O)Nc2cc(C)ccn2)c(C)nc1C | 3 | 4 | -3 | 1 | 3 | 4
C[C@@H]1Cc2c(O)c(O)cc(O)c2C(=O)O1 | -4 | . | 1 | 3 | -2 | 44*
CC(=O)c1ccc2c(c1)C1C=CCC1C(c1ccncc1)N2 (centres undefined) | 38* | 0 | 18 | 7 | 37 | 16
COc1cc(OC)c(-c2nc3ccccc3s2)cc1OC | -1 | -4 | 4 | -10 | -8 | -399
O=c1nc2n(c3ncccc13)CCC2 | 1 | 16* | 6 | -2 | -4 | 8
O=C(Nc1ccc(Br)cn1)c1ccc(COc2c(F)c(F)cc(F)c2F)o1 | 1 | . | 1 | -9 | 2 | 10
O=C(Nc1ccc(Br)cn1)c1ccc(Cl)s1 | 2 | 2 | 54* | 42 | 61* | 8
N#C/C(=C\c1ccc(O)c(O)c1)C(=O)Nc1ccccc1 | -34 | . | 47 | 71* | 79* | -6
CCN(CC)C(=O)CSc1ncnc2sccc12 | -5 | 1 | -7 | -6 | -2 | 1
Cc1ccc(S(=O)(=O)Nc2ccccc2F)cc1C(=O)OC(C)C(=O)N1CCOCC1 (centres undefined) | 1 | . | -4 | -20 | -17 | 3
O=C(NNc1cccc(Cl)n1)Nc1ccc(Cl)cc1 | 2 | -11 | -10 | -6 | 11 | -2
COc1ccc(-n2ncc3c(N4CCC(C)CC4)ncnc32)cc1 | -38 | 29* | 29 | 25 | 37 | -290
CN(CC(=O)Nc1ccccc1C(F)(F)F)C(=O)c1ccc2c(=O)n3c(nc2c1)CCC3 | 0 | . | -10 | -19 | -31 | -114
CCCOc1ccc(/C=C/C(=O)N2CCN(C(=O)c3ccco3)CC2)cc1OC | 2 | . | . | . | . | -201
CC(N=Cc1cccc(O)c1O)c1ccccc1 (centres undefined) | 6 | 6 | -7 | 3 | 27 | 81*
CC(C)C(=O)N1CCC1(C)C(=O)Nc1ccc(-n2cncn2)cc1 (centres undefined) | 0 | . | . | . | . | 10
Cc1ccc(N=C2NC(=O)/C(=C/c3cccs3)S2)cc1C | 36* | -7 | -3 | -10 | -25 | 17
CC1=CSC2=NC(=O)/C(=C\c3cccn3-c3ccccc3)C(=N)N12 | -15 | 4 | -3 | -7 | -11 | 16
CC1(C)Cc2ccccc2C2CC(O)C(=O)N21 (centres undefined) | -39 | 2 | 4 | 4 | -2 | 40*
NNC(=O)c1ccc(COc2cccc3ccccc23)cc1 | 2 | 1 | -6 | -22 | -20 | 10
O=c1c(N=Nc2ccc(O)cc2)c(-c2ccccc2)[nH]n1-c1ccc([N+](=O)[O-])cc1 | 25 | 6 | 4 | 6 | 3 | 56*
Cc1cc2nc(-c3cccc(NC(=O)c4ccc(Br)o4)c3C)oc2cc1C | -2 | 4 | -1 | 4 | -14 | -26
COc1ccc(N=NC2=C(O)CC(C)(C)CC2=O)c(OC)c1 | 69* | 2 | -2 | 1 | 2 | 22
C[C@H](CO)N1C[C@H](C)[C@@H](CN(C)Cc2ccc(C(=O)O)cc2)OCc2cnnn2CCCC1=O | 2 | . | . | . | . | 9
CCCSc1nnc(CSc2nc3nc(C)cc(C)n3n2)o1 | 1 | 4 | -6 | -2 | -14 | 8
COc1ccc2cc(C(=O)N(C)CC(=O)Nc3ccccc3Br)ccc2c1 | -1 | . | -6 | 0 | 5 | -80
CCSc1nnc(NC(=O)c2ccccc2C)s1 | 2 | -1 | 44 | 36 | 55* | 2
